In ChEMBL document CHEMBL1155485, “Pyrimidine ribonucleotides with enhanced selectivity as P2Y(6) receptor agonists: novel 4-alkyloxyimino, (S)-methanocarba, and 5'-triphosphate gamma-ester modifications” (J Med Chem, 2010):
pEC50: −log10 of the molar value.

Each compound was assayed against T1, P2Y purinoceptor 2 (Homo sapiens, UniProt P41231) (assay: Agonist activity at human recombinant P2Y2 receptor expressed in human 1321N1 cells assessed as [3H]inositol phosphate production by scintillation proximity assay).
T1 sequence (P41231 whole entry): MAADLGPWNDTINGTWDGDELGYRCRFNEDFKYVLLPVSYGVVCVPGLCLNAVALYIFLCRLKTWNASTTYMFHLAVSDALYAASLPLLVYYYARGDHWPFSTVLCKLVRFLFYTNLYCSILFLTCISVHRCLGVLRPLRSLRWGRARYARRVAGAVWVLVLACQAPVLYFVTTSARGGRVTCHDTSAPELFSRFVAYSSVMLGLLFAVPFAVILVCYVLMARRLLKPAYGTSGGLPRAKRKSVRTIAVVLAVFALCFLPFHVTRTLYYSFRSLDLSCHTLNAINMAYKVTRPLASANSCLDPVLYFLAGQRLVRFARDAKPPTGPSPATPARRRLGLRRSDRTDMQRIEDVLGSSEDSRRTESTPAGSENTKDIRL
Format: functional, cell-based
Outline: (§1)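 Stably transfected 1321N1 astrocytoma cells (human P2Y2, P2Y4 or P2Y6 receptor) seeded at 20,000 cells/well two days before assay; labelled 16 h with myo-[3H]inositol (1.0 μCi) in serum-free inositol-free DMEM. Agonist added in HEPES pH 7.3/HBSS with LiCl (50 mM, fivefold stock), 30 min at 37°C; stopped with ice-cold 50 mM formic acid. [3H]inositol phosphates read by SPA.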

Row | Structure (SMILES) | pEC50
1 | CO/N=c1/ccn([C@@H]2O[C@H](COP(=O)(O)OP(=O)(O)OP(=O)(O)O[C@H]3O[C@H](CO)[C@@H](O)[C@H](O)[C@H]3O)[C@@H](O)[C@H]2O)c(=O)[nH]1 | < 5.00
2 | CO/N=c1/ccn([C@@H]2O[C@H](COP(=O)(O)OP(=O)(O)OP(=O)(O)Oc3ccccc3)[C@@H](O)[C@H]2O)c(=O)[nH]1 | < 5.00
3 | CCO/N=c1/ccn([C@@H]2O[C@H](COP(=O)(O)OP(=O)(O)O)[C@@H](O)[C@H]2O)c(=O)[nH]1 | 6.55
4 | CC(C)(C)O/N=c1/ccn([C@@H]2O[C@H](COP(=O)(O)OP(=O)(O)O)[C@@H](O)[C@H]2O)c(=O)[nH]1 | 5.45
5 | CONc1ccn([C@@H]2O[C@H](COP(=O)(O)OP(=O)(O)OP(=O)(O)OC[C@H]3O[C@@H](n4ccc(NOC)nc4=O)[C@H](O)[C@@H]3O)[C@@H](O)[C@H]2O)c(=O)n1 | 5.67

What follows are compounds tested against T1, P2Y purinoceptor 2 (assay: Agonist activity at human recombinant P2Y2 receptor expressed in human 1321N1 cells assessed as [3H]inositol phosphate production at 10 uM by scintillation proximity assay).
Format: functional, cell-based

Row | Structure (SMILES) | Activity [%]
6 | CO/N=c1/ccn([C@@H]2O[C@H](COP(=O)(O)OP(=O)(O)OP(=O)(O)O[C@H]3O[C@H](CO)[C@@H](O)[C@H](O)[C@H]3O)[C@@H](O)[C@H]2O)c(=O)[nH]1 | < 50
7 | CO/N=c1/ccn([C@@H]2O[C@H](COP(=O)(O)OP(=O)(O)OP(=O)(O)Oc3ccccc3)[C@@H](O)[C@H]2O)c(=O)[nH]1 | < 50
8 | CO/N=c1/ccn([C@@H]2O[C@H](COP(=O)(O)CP(=O)(O)O)[C@@H](O)[C@H]2O)c(=O)[nH]1 | < 50

These compounds were tested against P2Y purinoceptor 4 (Homo sapiens, UniProt P51582) (assay: Agonist activity at human recombinant P2Y4 receptor expressed in human 1321N1 cells assessed as [3H]inositol phosphate production by scintillation proximity assay).
P2Y purinoceptor 4, sequence (P51582 whole entry): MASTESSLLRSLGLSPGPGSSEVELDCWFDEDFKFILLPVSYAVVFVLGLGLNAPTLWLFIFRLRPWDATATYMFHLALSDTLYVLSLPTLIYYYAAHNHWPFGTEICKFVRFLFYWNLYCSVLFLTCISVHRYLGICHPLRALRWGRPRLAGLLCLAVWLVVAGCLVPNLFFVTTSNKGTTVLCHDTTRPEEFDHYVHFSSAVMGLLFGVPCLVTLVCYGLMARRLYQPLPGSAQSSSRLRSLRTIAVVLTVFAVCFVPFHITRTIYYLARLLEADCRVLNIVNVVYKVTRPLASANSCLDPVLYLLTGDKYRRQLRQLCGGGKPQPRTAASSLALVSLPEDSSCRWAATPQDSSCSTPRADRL
Format: functional, cell-based
Outline: as §1

Row | Structure (SMILES) | pEC50
9 | CCO/N=c1/ccn([C@@H]2O[C@H](COP(=O)(O)OP(=O)(O)O)[C@@H](O)[C@H]2O)c(=O)[nH]1 | 6.74
10 | CC(C)(C)O/N=c1/ccn([C@@H]2O[C@H](COP(=O)(O)OP(=O)(O)O)[C@@H](O)[C@H]2O)c(=O)[nH]1 | 5.21
11 | CONc1ccn([C@@H]2O[C@H](COP(=O)(O)OP(=O)(O)OP(=O)(O)OC[C@H]3O[C@@H](n4ccc(NOC)nc4=O)[C@H](O)[C@@H]3O)[C@@H](O)[C@H]2O)c(=O)n1 | 6.25

These compounds were tested against T2, P2Y purinoceptor 6 (Homo sapiens, UniProt Q15077) (assay: Agonist activity at human recombinant P2Y6 receptor expressed in human 1321N1 cells assessed as [3H]inositol phosphate production up to 10 uM by scintillation proximity assay).
T2 sequence (Q15077 whole entry): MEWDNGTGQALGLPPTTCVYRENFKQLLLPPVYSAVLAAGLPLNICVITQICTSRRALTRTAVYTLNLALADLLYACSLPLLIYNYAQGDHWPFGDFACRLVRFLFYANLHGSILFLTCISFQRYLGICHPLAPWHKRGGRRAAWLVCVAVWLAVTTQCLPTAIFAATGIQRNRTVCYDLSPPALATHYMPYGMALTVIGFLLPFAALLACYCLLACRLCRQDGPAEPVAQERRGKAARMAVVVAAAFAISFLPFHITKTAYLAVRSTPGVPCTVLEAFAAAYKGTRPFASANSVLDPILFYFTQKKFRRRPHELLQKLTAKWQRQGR
Format: functional, cell-based
Outline: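 Human 1321N1 astrocytoma cells stably expressing the human P2Y2 or P2Y6 receptor, seeded at 20,000 cells/well two days before assay. Inositol lipids labelled for 16 h with 1.0 μCi myo-[3H]inositol in serum-free, inositol-free DMEM. Agonist added in HEPES pH 7.3/HBSS with LiCl, 30 min at 37°C. Stopped with ice-cold 50 mM formic acid; [3H]inositol phosphates counted by scintillation proximity assay. Triplicates.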

Row | Structure (SMILES) | Activity [%]
12 | O=C(Cn1c(=O)ccn([C@@H]2O[C@H](COP(=O)(O)OP(=O)(O)OP(=O)(O)O[C@H]3O[C@H](CO)[C@@H](O)[C@H](O)[C@H]3O)[C@@H](O)[C@H]2O)c1=O)c1ccccc1 | < 50

These compounds were tested against T2, P2Y purinoceptor 6 (assay: Agonist activity at human recombinant P2Y6 receptor expressed in human 1321N1 cells assessed as [3H]inositol phosphate production by scintillation proximity assay).
Format: functional, cell-based
Outline: as §1

Row | Structure (SMILES) | pEC50
13 | O=c1[nH]c(=O)n([C@@H]2O[C@H](COP(=O)(O)CP(=O)(O)O)[C@@H](O)[C@H]2O)cc1I | 6.89
14 | CO/N=c1/ccn([C@@H]2O[C@H](COP(=O)(O)OP(=O)(O)OP(=O)(O)O[C@H]3O[C@H](CO)[C@@H](O)[C@H](O)[C@H]3O)[C@@H](O)[C@H]2O)c(=O)[nH]1 | 6.74
15 | CO/N=c1/ccn([C@@H]2O[C@H](COP(=O)(O)OP(=O)(O)OP(=O)(O)Oc3ccccc3)[C@@H](O)[C@H]2O)c(=O)[nH]1 | 5.46
16 | O=c1ccn([C@@H]2O[C@H](COP(=O)(O)CP(=O)(O)O)[C@@H](O)[C@H]2O)c(=O)[nH]1 | 6.15
17 | O=c1[nH]c(=O)n([C@@H]2O[C@H](COP(=O)(O)OP(=O)(O)O)[C@@H](O)[C@H]2O)cc1I | 7.82
18 | O=c1[nH]c(=O)n([C@@H]2O[C@H](COP(=O)(O)OP(=O)(O)OP(=O)(O)O[C@H]3O[C@H](CO)[C@@H](O)[C@H](O)[C@H]3O)[C@@H](O)[C@H]2O)cc1I | 5.33
19 | O=C(Cn1c(=O)ccn([C@@H]2O[C@H](COP(=O)(O)OP(=O)(O)OP(=O)(O)O[C@H]3O[C@H](CO)[C@@H](O)[C@H](O)[C@H]3O)[C@@H](O)[C@H]2O)c1=O)c1ccccc1 | < 5.00
20 | CONc1ccn([C@@H]2O[C@H](COP(=O)(O)OP(=O)(O)OP(=O)(O)OC[C@H]3O[C@@H](n4ccc(NOC)nc4=O)[C@H](O)[C@@H]3O)[C@@H](O)[C@H]2O)c(=O)n1 | 7.20
